Active and inactive are the calls of the source. No cut-off for these calls is given here.
Assays:
[1] = Cytotoxicity against BALB/c mouse peritoneal macrophages after 72 hrs by AlamarBlue assay; assay type: cell-based, Peritoneal macrophage cell; conditions: read-out: LC50
Procedure, shortened: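 Peritoneal exudate macrophages from BALB/c mice, 1 × 10^5 cells/well in phenol-red-free RPMI-1640 with 10% FBS and 50 μg/mL gentamycin, pre-incubated 24 h at 37 °C, 5% CO2. Compounds from DMSO stocks diluted in medium, five concentrations 0.24–20 μM in triplicate, 72 h. AlamarBlue added over 10 h, read at 570/600 nm. LC50 from three independent experiments, mean ± SD.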

[2] = target: Cruzipain (Trypanosoma cruzi) (UniProt P25779); experiment: Inhibition of recombinant Trypanosoma cruzi cruzain at 25 uM preincubated for 10 mins followed by substrate addition measured after 10 mins relative to control
Procedure, shortened: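 Recombinant cruzain activated in 0.1 M acetate buffer pH 5.5 with 5.5 mM DTT, adjusted to 0.1 μM. Enzyme in phosphate buffer with 0.01% Triton. Preincubated with compound 10 min at 35 °C, then fluorogenic substrate added for 10 min. Inhibition % = 100 − (A1/A × 100) against cruzain plus substrate RFU. Triplicate; E-64c as standard.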

[3] = system: Trypanosoma cruzi; experiment: Antitrypanosomal activity against trypomastigote stage of Trypanosoma cruzi Y assessed as living parasites level after 24 hrs by Neubauer chamber analysis; assay type: functional, organism-based
Procedure, shortened: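 Y trypomastigotes from LLC-MK2 culture supernatants, 4 × 10^5 per well. Five concentrations, 0.24–20 μM, from DMSO stocks diluted in medium. Incubated 24 h at 37 °C, 5% CO2. Live parasites counted and compared with untreated culture. Run in triplicate, at least three independent experiments. IC50 as mean ± SD.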

[4] = system: Trypanosoma cruzi; experiment: Antitrypanosomal activity against amastigote stage of Trypanosoma cruzi Y in BALB/c mouse peritoneal macrophages assessed as reduction of number of intracellular parasites per 100 cells after 4 days by hematoxylin/eosin staining-based optical microscopic analysis; assay type: functional, organism-based; conditions: 96 h
Procedure, shortened: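 Macrophages plated 2 × 10^5 per well on coverslips in RPMI + 10% FBS for 24 h, infected with trypomastigotes at 10 parasites per macrophage for 2 h, then washed. Compounds at five concentrations, 0.12–10 μM, in triplicate for 6 h. Medium replaced, 4 days further culture. Coverslips fixed in absolute alcohol. IC50 taken as concentration halving amastigotes per 100 macrophages; mean ± SD of three independent experiments.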

[5] = system: Trypanosoma cruzi; experiment: Antitrypanosomal activity against trypomastigote stage of Trypanosoma cruzi Y infected in BALB/c mouse peritoneal macrophages assessed as inhibition of host cell invasion at 10 uM after 2 hrs by hematoxylin/eosin staining-based optical microscopic analysis; assay type: functional, organism-based
Procedure, shortened: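 Macrophages at 1 × 10^5 per well on coverslips in RPMI + 10% FBS for 24 h. Infected with trypomastigotes at 100 per macrophage and treated at 10 μM, with amphotericin B 10 μM as reference. Incubated 2 h at 37 °C, washed, then 2 h more in medium. Fixed in absolute alcohol. Percentage of infected macrophages counted after H&E.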

[6] = system: Trypanosoma cruzi; experiment: Antitrypanosomal activity against blood stage trypomastigote form of Trypanosoma cruzi Y infected in BALB/c mouse assessed as reduction of mortality at 100 mg/kg, po qd administered for 5 days measured for 30 days; assay type: functional, organism-based; design: dose 100 mg/kg
Procedure, shortened: (§1)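 Female BALB/c mice, 6–8 weeks, infected ip with 10^4 bloodstream Y trypomastigotes, six per group. From day 5, oral dosing once daily for five days, vehicle saline with 20% DMSO; untreated infected group got vehicle. Motile parasites counted in 5 μL tail-vein fresh blood. Survival checked daily to day 30. Means ± SEM.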

[7] = system: Trypanosoma cruzi; experiment: Antitrypanosomal activity against blood stage trypomastigote form of Trypanosoma cruzi Y infected in BALB/c mouse assessed as reduction of blood parasitemia at 100 mg/kg, po qd administered for 5 days relative to control; assay type: functional; design: scale not given: the % may be the effect or the level left; procedure, shortened: as §1
[8] = system: Mus musculus; experiment: Toxicity in BALB/c mouse infected with blood stage trypomastigote form of Trypanosoma cruzi Y at 100 mg/kg, po qd administered for 5 days measured during compound treatment; assay type: organism-based; design: dose 100 mg/kg, route oral; conditions: in vivo, 120 h; procedure, shortened: as §1

Chain of Cruzipain (Trypanosoma cruzi) (P25779 123-467 limits assumed): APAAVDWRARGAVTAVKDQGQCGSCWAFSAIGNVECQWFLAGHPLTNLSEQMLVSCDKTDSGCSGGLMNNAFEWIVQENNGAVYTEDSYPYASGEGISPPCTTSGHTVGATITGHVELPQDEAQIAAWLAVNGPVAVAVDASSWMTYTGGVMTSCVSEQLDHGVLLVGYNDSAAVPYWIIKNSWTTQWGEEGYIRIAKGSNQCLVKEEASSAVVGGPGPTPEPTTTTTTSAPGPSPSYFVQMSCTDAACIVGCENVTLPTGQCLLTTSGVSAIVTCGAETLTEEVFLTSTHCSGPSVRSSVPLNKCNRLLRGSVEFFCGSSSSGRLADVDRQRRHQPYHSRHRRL

SMILES	CC50 at 72 h [1] [µM]	inhibition [2] [%]	IC50 [3] [µM]	IC50 [4] [µM]	inhibition [5]	Activity [6]	Activity [7] [%]	Activity [8]
CN(C)c1ccc(C(=C2C=CC(=[N+](C)C)C=C2)c2ccc(N(C)C)cc2)cc1 [GENTIAN VIOLET]	0.48	–	–	–	–	–	–	–
COc1cc(O)cc2c1[C@@H](/C=C/c1ccc(O)cc1)[C@@H]1[C@@H](c3ccccc3)Oc3cc(O)cc(OC)c3[C@@H]1O2	> 20	0	> 20	> 20	–	–	–	–
COc1ccc(/C=C/[C@@H]2c3c(OC)cc(O)cc3O[C@H]3c4c(OC)cc(O)cc4O[C@H](c4ccccc4)[C@@H]23)cc1	15.6	0	5.3	6	Active	Active	92	Non-toxic
CC(C)CCNC(=O)[C@H](CC(C)C)NC(=O)[C@H]1O[C@@H]1C(=O)O	–	100	–	–	–	–	–	–
O=C(Cn1ccnc1[N+](=O)[O-])NCc1ccccc1 [BENZNIDAZOLE]	> 20	–	11.3	–	Active	–	99	–
COc1cc(O)cc2c1[C@@H](/C=C/c1ccccc1)[C@@H]1[C@@H](c3ccccc3)Oc3cc(O)cc(OC)c3[C@@H]1O2	17.3	0	6.6	6.8	Active	–	–	–
